Here are results for six compounds from ChEMBL document CHEMBL1128579, “The role of charge in polyamine analogue recognition” (J Med Chem, 1995).

Bounds are passed on as bounds.

A short description of data set [1]: Titrimetrically measured pKa1 value of the compound. The settings on record: read-out: pKa1. It counts as physicochemical. The essentials:
(§1)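 pKa values determined by titration; relative abundance of each ionic species then calculated for pH 7.4.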

Data set [2] can be described thus: Titrimetrically measured pKa2 value of the compound. The format is physicochemical. The settings on record: read-out: pKa2. The essentials:
as §1

Data set [3] can be described thus: Titrimetrically measured pKa3 value of the compound. The format is physicochemical. The settings on record: read-out: pKa3. The essentials:
as §1

A short description of data set [4]: Titrimetrically measured pKa4 value of the compound. The format is physicochemical. Conditions: read-out: pKa4. The essentials: as §1
The subject of data set [5] is L1210. In words: Impact (100 uM) on polyamine(Put) pools in L1210 cells, expressed relative to untreated controls (control = 100%). The format is functional, Mus musculus. The essentials: (§2)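 Logarithmic-phase murine L1210 cells grown 48 h with analogue at the stated concentration. Cells washed twice in cold RPMI-1640 and extracted with 0.6 N perchloric acid; supernatants held at -20 °C, then analysed by HPLC. Put, Spd and Spm given relative to untreated controls (100%); intracellular analogue given as pmol/10^6 cells.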

The test system of data set [6] is L1210. Put plainly: Impact (100 uM) on polyamine(Spm) pools in L1210 cells, expressed relative to untreated controls (control = 100%). It counts as functional, Mus musculus. The essentials: as §2
Data set [7] deals with L1210. In words: Inhibitory concentration against L1210 cells on 96 hr incubation. It counts as functional, cell-based. The settings on record: Mus musculus, L1210, 96 h. The essentials:
(§3)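 Murine L1210 leukemia cells in suspension in RPMI-1640 with 10% NuSerum, HEPES-MOPS and 1 mM aminoguanidine, 37 °C, 5% CO2. Log-phase cultures at (0.5-1.0) × 10^5 cells/mL treated with filtered aqueous analogue for 48 h, then reseeded and grown a further 48 h. Cells counted by Coulter counter. IC50 is the concentration giving 50% of control growth, corrected for initial inoculum.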

The test system of data set [8] is L1210. In words: Concentration inhibiting radiolabeled spermidine transport in L1210 cells. It counts as functional, cell-based, Mus musculus. The essentials:
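Competition with [3H]- or [14C]spermidine uptake into L1210 leukemia cells. Cells incubated 20 min at 37 °C in RPMI-1640 with 1, 2, 4, 6, 8 and 10 μM radiolabeled SPD, alone or plus 10, 25 or 50 μM analogue. Cells pelleted at 0–4 °C, washed with cold medium containing 1 μM SPD, NaOH-dissolved, then scintillation counted. Ki taken from Lineweaver–Burk plots as simple competitive inhibition.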

Data set [9] has as its target T1, Ornithine decarboxylase (Mus musculus) (UniProt P00860).
T1 sequence (whole entry): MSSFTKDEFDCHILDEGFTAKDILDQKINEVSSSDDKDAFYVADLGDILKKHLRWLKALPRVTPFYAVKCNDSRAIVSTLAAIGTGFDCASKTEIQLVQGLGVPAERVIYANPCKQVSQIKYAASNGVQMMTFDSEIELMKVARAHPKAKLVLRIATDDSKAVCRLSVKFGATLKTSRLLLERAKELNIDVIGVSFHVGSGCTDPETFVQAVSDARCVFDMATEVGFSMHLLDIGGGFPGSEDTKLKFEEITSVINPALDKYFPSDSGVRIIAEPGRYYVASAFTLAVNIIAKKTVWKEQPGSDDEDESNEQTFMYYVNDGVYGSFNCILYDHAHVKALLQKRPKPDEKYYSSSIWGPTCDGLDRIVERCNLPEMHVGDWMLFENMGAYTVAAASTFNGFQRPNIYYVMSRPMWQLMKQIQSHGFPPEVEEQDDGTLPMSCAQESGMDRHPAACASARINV
In words: Impact on polyamine biosynthetic enzyme, Ornithine decarboxylase in L1210 cells treated with the compound for 4 hr. The arrangement: concentration or dose not given beside the values. It counts as cell-based. The essentials:
(§4)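 L1210 cells treated with analogue: 4 h for ODC, 6 h for AdoMetDC, 48 h for SSAT. ODC and AdoMetDC measured as 14CO2 released from [14C]carboxyl-labeled L-ornithine or S-adenosyl-L-methionine. SSAT measured as [14C]acetylspermidine formed from SPD and [14C]acetyl-CoA. Triplicate runs, each with untreated and positive controls (10 μM DENSPM for ODC and AdoMetDC). Activity given as % of untreated control.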

Data set [10] has as its target Spermidine/spermine N(1)-acetyltransferase (SAT) (Mus musculus) (UniProt Q6P8J2+P48026). In words: Impact on polyamine biosynthetic enzyme Spermidine N-acetyl-transferase in L1210 cells treated with the compound for 48 hr. The format is cell-based. The arrangement: concentration or dose not given beside the values. The essentials: as §4
The test system of data set [11] is L1210. In words: Impact on polyamine biosynthetic enzyme, S-adenosyl-L-methionine decarboxylase in L1210 cells treated with the compound for 6 hr. It counts as cell-based. The arrangement: concentration or dose not given beside the values. The essentials:
as §4

The test system of data set [12] is L1210. In words: Impact (100 uM) on polyamine(Spd) pools in L1210 cells, expressed relative to untreated controls (control = 100%). The format is functional, Mus musculus. The essentials: as §2
Data set [13] concerns L1210. Put plainly: Impact (30 uM) on polyamine(Put) pools in L1210 cells, expressed relative to untreated controls (control = 100%). The format is functional, Mus musculus. The essentials: as §2
Data set [14] deals with L1210. Put plainly: Impact (30 uM) on polyamine(Spd) pools in L1210 cells, expressed relative to untreated controls (control = 100%). It counts as functional, Mus musculus. The essentials: as §2
Data set [15] deals with L1210. Put plainly: Impact (30 uM) on polyamine(Spm) pools in L1210 cells, expressed relative to untreated controls (control = 100%). The format is functional, Mus musculus. The essentials: as §2
The subject of data set [16] is L1210. In words: Inhibitory concentration against L1210 cells on 96h incubation. It counts as functional, cell-based. Conditions: Mus musculus, L1210, 96 h. The essentials: as §3
Data set [17] concerns L1210. In words: Level (30 uM) in L1210 cells. It counts as functional, Mus musculus. The essentials:
as §2

In data set [18] the test system is L1210. In words: Level (100 uM) in L1210 cells. The format is functional, Mus musculus. The essentials:
as §2

The subject of data set [19] is L1210. In words: Impact (2 uM) on polyamine(Put) pools in L1210 cells, expressed relative to untreated controls (control = 100%). It counts as functional, Mus musculus. The essentials: as §2
Data set [20] relates to L1210. Put plainly: Impact (2 uM) on polyamine(Spd) pools in L1210 cells, expressed relative to untreated controls (control = 100%). It counts as functional, Mus musculus. The essentials: as §2
Data set [21] deals with L1210. In words: Impact (2 uM) on polyamine(Spm) pools in L1210 cells, expressed relative to untreated controls (control = 100%). The format is functional, Mus musculus. The essentials:
as §2

Data set [22] deals with L1210. Put plainly: Level (2 uM) in L1210 cells. It counts as functional, Mus musculus. The essentials:
as §2

Chain of Spermidine/spermine N(1)-acetyltransferase (SAT) (Mus musculus) (P48026 whole entry, looked up): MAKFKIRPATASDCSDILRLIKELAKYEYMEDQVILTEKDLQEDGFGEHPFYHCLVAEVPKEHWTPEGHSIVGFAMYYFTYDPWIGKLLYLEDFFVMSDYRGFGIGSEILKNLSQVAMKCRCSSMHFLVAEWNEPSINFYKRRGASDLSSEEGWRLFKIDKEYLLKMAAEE
Chain of Spermidine/spermine N(1)-acetyltransferase (SAT) (Mus musculus) (Q6P8J2 whole entry, looked up): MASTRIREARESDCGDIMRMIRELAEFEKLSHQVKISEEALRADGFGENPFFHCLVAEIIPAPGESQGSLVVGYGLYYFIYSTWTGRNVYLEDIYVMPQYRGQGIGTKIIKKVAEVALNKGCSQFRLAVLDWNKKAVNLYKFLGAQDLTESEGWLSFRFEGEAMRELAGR

Turning to `NCCCNCCCCNCCCN` [SPERMINE], the pKa in data set [1] stood at 10.9; in data set [2] it was 10.1; in data set [3] it was 8.82; in [4] it was 7.95.

For the compound `c1cc(CCNCCCCNCCc2ccncc2)ccn1`, the pKa in [1] turned out to be 9.81; in data set [2], 8.85; in data set [3], 5.69; in data set [4], 4.93. In addition, the Polyamine pools amounted to 124% with L1210 [5], 96% in the data set on L1210 [6] and 85% with L1210 [12]. This compound also yielded an IC50 in the data set on L1210 [7] of over 100 µM. Besides, the Ki with L1210 [8] is over 500 µM. Besides, the Control was found to be 100% in [9], 140% in [10] and 100% with L1210 [11].

For `c1cc(CNCCCCNCc2ccncc2)ccn1`, the pKa in data set [1] was 9.23; in data set [2], 7.64; in [3], 4.43; in data set [4], 3.77. In addition, the Polyamine pools with L1210 [5] stood at 87%; in the data set with L1210 [6] it was 99%; in the data set on L1210 [12], 95%. For the same compound, the IC50 in the data set with L1210 [7] worked out at 80 µM. The compound also displayed a Ki in the data set on L1210 [8] of over 500 µM. The Control in data set [9] came to 90%; in data set [10] it was 87%; in the data set on L1210 [11] it was 100%.

As to `CCNCCCNCCCCNCCCNCC` [BIS(ETHYL)SPERMINE], the Polyamine pools is given as 0% in the data set with L1210 [13], 0% in the data set with L1210 [14] and 22% in the data set on L1210 [15]. The compound also displayed an IC50 in the data set with L1210 [16] of 0.2 µM. Besides, in the data set with L1210 [17], the Analogue level is given as 1780 pM (10e6*cells)-1. Moreover, the Control in data set [9] was 3%; in data set [10], 460%; in the data set with L1210 [11], 28%.

In the case of `FC(F)(F)CNCCCNCCCCNCCCNCC(F)(F)F`, the pKa amounted to 10.5 in data set [1], 9.41 in data set [2], 4.81 in data set [3] and 4.09 in data set [4]. Besides, the figures for the Polyamine pools in the data set on L1210 [5], in the data set on L1210 [6] and in the data set with L1210 [12] were 103%, 108% and 103%, respectively. Further, the IC50 in the data set on L1210 [16] is over 100 µM. Also, the Analogue level in the data set on L1210 [18] is given as <20 pM (10e6*cells)-1. In the data set with L1210 [8], the Ki stood at 285 µM. For the same compound, the Control in [9] amounted to 100%; in [10], 97%; with L1210 [11] it was 100%.

Turning to `C(CCNCC1CCNCC1)CNCC1CCNCC1`, the pKa worked out at 10.9 in data set [1], 10.7 in [2], 9.43 in data set [3] and 8.45 in data set [4]. Also, the Polyamine pools came out at 0% with L1210 [19], 5% in the data set with L1210 [20] and 50% in the data set on L1210 [21]. Also, half-maximal inhibition in the data set with L1210 [7] (IC50) was put at 0.1 µM. For the same compound, the Analogue level in the data set with L1210 [22] is 2518 pM (10e6*cells)-1. This compound came in with a Ki in the data set with L1210 [8] of 4.9 µM. Besides, the results for the Control (in [9]; in [10]; in the data set on L1210 [11]) were 6%, 325% and 39%, respectively.
